Experimental data: ChEMBL document CHEMBL1137412, “Molecular tongs containing amino acid mimetic fragments: new inhibitors of wild-type and mutated HIV-1 protease dimerization” (J Med Chem, 2006)

What was measured:
[1] = molecular target: T1, Human immunodeficiency virus type 1 protease (Human immunodeficiency virus 1, UniProt Q72874); test: Inhibition of wild type HIV1 protease dimerization
Summary of the method: (§1)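 Recombinant HIV-1 protease (wild-type or mutant) assayed fluorometrically with substrate DABCYL-γ-abu-Ser-Gln-Asn-Tyr-Pro-Ile-Val-Gln-EDANS (emission 490 nm). Conditions: 100 mM sodium acetate, 1 mM EDTA, 1 M NaCl, pH 4.7, 30 °C, 3% v/v DMSO final. Typically 7.5 nM enzyme and 5.2 µM substrate.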

[2] = molecular target: T1, Human immunodeficiency virus type 1 protease; test: Inhibition of wild type HIV1 protease; summary of the method: as §1
[3] = Stability in presence of 20% fetal calf serum; format: ADME; conditions: cattle
Summary of the method: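 Compound incubated in RPMI medium containing 20% fetal calf serum at 37 °C for up to 2 days. Incubation stopped with ethanol, mixture chilled to 4 °C and centrifuged, and clear supernatant analysed by RP-HPLC. Half-life from least-squares linear regression of log[I] versus time, using at least five points.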

[4] = molecular target: Human immunodeficiency virus type 1 protease (Human immunodeficiency virus 1, UniProt Q72874, D30N); test: Inhibition of dimerization of HIV1 protease D30N mutant; summary of the method: as §1
[5] = molecular target: T1, Human immunodeficiency virus type 1 protease; test: Inhibition of dimerization of HIV1 protease […] mutant; summary of the method: as §1
[6] = molecular target: Human immunodeficiency virus type 1 protease (Human immunodeficiency virus 1, UniProt Q72874, V82A); test: Inhibition of dimerization of HIV1 protease V82A mutant; summary of the method: as §1
[7] = molecular target: Human immunodeficiency virus type 1 protease (Human immunodeficiency virus 1, UniProt Q72874, G48V/L90M); test: Inhibition of dimerization of HIV1 protease G48V/L90M mutant; summary of the method: as §1
[8] = molecular target: T1, Human immunodeficiency virus type 1 protease; test: Inhibition of dimerization of HIV1 protease MDR-HM mutant; summary of the method: as §1
[9] = molecular target: T1, Human immunodeficiency virus type 1 protease; test: Inhibition of dimerization of HIV1 protease ANAM-11 mutant; summary of the method: as §1
[10] = molecular target: Human immunodeficiency virus type 1 protease (Human immunodeficiency virus 1) (UniProt Q72874); test: Inhibition of wild type HIV1 protease at 5 uM
Summary of the method: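 Recombinant wild-type HIV-1 protease (7.5 nM) was run with fluorogenic substrate DABCYL-γ-abu-Ser-Gln-Asn-Tyr-Pro-Ile-Val-Gln-EDANS (5.2 µM) in 100 mM sodium acetate, 1 mM EDTA, 1 M NaCl, pH 4.7, 30 °C. DMSO was kept at 3% v/v final. Emission was read at 490 nm. Percent inhibition was measured at 5 µM compound.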

[11] = molecular target: Human immunodeficiency virus type 1 protease (Human immunodeficiency virus 1) (UniProt Q72874); test: Inhibition of wild type HIV1 protease dimerization at 5 uM

Work on `COC(=O)[C@@H](NC(=O)[C@H](CC(C)C)NC(=O)[C@@H](NC(=O)CCCOc1ccc2ccc(OCCCC(=O)N[C@H](C(=O)NNC(=O)c3cc(NC(C)=O)ccc3OC)C(C)C)cc2c1)C(C)C)C(C)C` yielded a Ki [1] of 200 nM.

With `COC(=O)[C@@H](NC(=O)[C@@H](CC(C)C)NC(=O)[C@@H](NC(=O)CCCOc1ccc2ccc(OCCCC(=O)Nc3ccc(C)n(CC(=O)Nc4ccc(C)n(CC(=O)OC(C)(C)C)c4=O)c3=O)cc2c1)C(C)C)C(C)C` the Ki [2] was 8400 nM.

In the case of `COC(=O)[C@@H](NC(=O)[C@H](CC(C)C)NC(=O)[C@@H](NC(=O)CCCOc1ccc2ccc(OCCCC(=O)N[C@H](C(=O)Nc3cccn(CC(N)=O)c3=O)C(C)C)cc2c1)C(C)C)C(C)C`, the half-life [3] is reported as 41 h.

Work on `COC(=O)[C@@H](NC(=O)[C@H](CC(C)C)NC(=O)[C@@H](NC(=O)CCCOc1ccc2ccc(OCCCC(=O)N[C@H](C(=O)N[C@@H](CC(C)C)C(=O)N[C@H](C(=O)OC)C(C)C)C(C)C)cc2c1)C(C)C)C(C)C` yielded a half-life [3] of 28 h.

For `COC(=O)[C@@H](NC(=O)[C@@H](CC(C)C)NC(=O)[C@@H](NC(=O)CCCOc1ccc2ccc(OCCCC(=O)NC(C(=O)Nc3cccn(CC(N)=O)c3=O)C(C)C)cc2c1)C(C)C)C(C)C` (some centres undefined), the Ki [1] was 400 nM, the Ki [4] was 500 nM and the Ki [5] was 100 nM. It also gave a Ki [6] of 240 nM, a Ki [7] of 500 nM and a Ki [8] of 4800 nM. The Ki [9] was 200 nM.

`CC[C@H](C)[C@H](NC(=O)Cn1c(C)ccc(NC(=O)CCCOc2ccc3ccc(OCCCC(=O)N[C@H](C(=O)N[C@H](CC(C)C)C(=O)N[C@H](C(=O)OC)C(C)C)C(C)C)cc3c2)c1=O)C(=O)N[C@H](C(N)=O)[C@@H](C)O` gave a Ki [2] of 9700 nM.

Molecule `COC(=O)[C@@H](NC(=O)[C@H](CC(C)C)NC(=O)[C@@H](NC(=O)CCCOc1ccc2ccc(OCCCC(=O)NNC(=O)c3cc(N)ccc3OC)cc2c1)C(C)C)C(C)C` has an inhibition [10] of 28% and an inhibition [11] of 28%.
